We go through 30 compounds from ChEMBL document CHEMBL4004850, “Rational design of reversible inhibitors for trehalose 6-phosphate phosphatases” (Eur J Med Chem, 2017).

Each structure is given as a SMILES string.

For assay [1], the target named is T1, Trehalose-phosphatase (Brugia malayi) (UniProt A8NS89).
T1 sequence (whole entry): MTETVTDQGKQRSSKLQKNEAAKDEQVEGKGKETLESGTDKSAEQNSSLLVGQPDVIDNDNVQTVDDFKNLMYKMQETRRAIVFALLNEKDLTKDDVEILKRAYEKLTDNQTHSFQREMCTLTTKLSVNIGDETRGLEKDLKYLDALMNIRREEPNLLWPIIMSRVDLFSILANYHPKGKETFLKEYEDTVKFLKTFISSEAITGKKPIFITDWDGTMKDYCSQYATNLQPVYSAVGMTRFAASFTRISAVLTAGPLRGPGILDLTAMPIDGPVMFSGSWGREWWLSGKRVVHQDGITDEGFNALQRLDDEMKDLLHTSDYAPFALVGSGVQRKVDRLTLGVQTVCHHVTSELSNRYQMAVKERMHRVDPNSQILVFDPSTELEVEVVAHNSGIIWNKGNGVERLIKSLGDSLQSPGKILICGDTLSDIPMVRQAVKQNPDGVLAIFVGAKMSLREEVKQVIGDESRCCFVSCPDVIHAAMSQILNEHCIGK
The experiment in a line: Inhibition of Brugia malayi T6PP using T6P as substrate assessed as fraction of enzyme unbound with compound by measuring ratio of initial velocities of T6P substrate hydrolysis in presence and absence of compound at 1 mM […] by BioMol green dye based HTS assay.

Assay [2] deals with Salmonella enterica subsp. enterica serovar Typhimurium. The assay is described as follows: Inhibition of Salmonella typhimurium T6PP using T6P as substrate assessed as fraction of enzyme unbound with compound by measuring ratio of initial velocities of T6P substrate hydrolysis in presence and absence of compound at 1 mM after 5 mins by BioMol green dye based HTS assay. The essentials:
(§1)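 Freshly purified St-T6PP or Sb-T6PP (5–25 nM) in 50 mM Hepes pH 7.5, 25 mM NaCl, 2 mM MgCl₂, 5% glycerol at 25 °C. T6P at half saturation (Km) for each enzyme. Hydrolysis rate was compared with and without 1 mM inhibitor; phosphate read at 625 nm after 30 min incubation. The ratio VI/V gives the fraction of enzyme not inhibitor-bound.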

A further assay concerns Ascaris suum. The experiment in a line: Inhibition of Ascaris suum T6PP using T6P as substrate assessed as fraction of enzyme unbound with compound by measuring ratio of initial velocities of T6P substrate hydrolysis in presence and absence of compound at 1 mM after 5 mins by BioMol green dye based HTS assay. In short, it runs like this: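 T6P is at half saturation ([T6P] = Km), with and without 1 mM inhibitor, at 25 °C. Released phosphate is detected with dye (30 min incubation) by A625. The reported value is V_I/V, the initial-velocity ratio.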

For assay [3], the system named is Shigella boydii. The experiment in a line: Inhibition of Shigella boydii T6PP using T6P as substrate assessed as fraction of enzyme unbound with compound by measuring ratio of initial velocities of T6P substrate hydrolysis in presence and absence of compound at 1 mM after 5 mins by BioMol green dye based HTS assay. In short, it runs like this: as §1
The next assay concerns the target T2, Trehalose-phosphatase (Brugia malayi, UniProt A8NS89).
T2 sequence (A8NS89 whole entry): T1 sequence (whole entry)
The experiment in a line: Competitive inhibition of Brugia malayi T6PP using T6P as substrate by Lineweaver-Burk plot analysis. In short, it runs like this: (§2)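 Continuous phosphate-release assay (EnzChek, MESG/purine nucleoside phosphorylase) at 25 °C. Initial velocities of T6P hydrolysis by T6PP were taken at varied T6P with inhibitor at 0, Ki and 2×Ki. Km and Vmax come from double-reciprocal plots.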

The nature of assay [4]: Inhibition of Salmonella typhimurium T6PP using T6P as substrate by Lineweaver-Burk plot analysis. More on the design: species or system Salmonella enterica subsp. enterica serovar Typhimurium. In short, it runs like this: as §2
In assay [5] the test system is Shigella boydii. The experiment in a line: Inhibition of Shigella boydii T6PP assessed as Vmax for substrate using T6P as substrate by Lineweaver-Burk plot analysis. In short, it runs like this: as §2
In assay [6] the test system is Shigella boydii. The assay is described as follows: Inhibition of Shigella boydii T6PP assessed as Km for substrate using T6P as substrate by Lineweaver-Burk plot analysis. The essentials: as §2
Assay [7] is described as follows: Inhibition of Ascaris suum T6PP using T6P as substrate by Lineweaver-Burk plot analysis.
The nature of assay [8]: Inhibition of Shigella boydii T6PP using T6P as substrate by Lineweaver-Burk plot analysis. In short, it runs like this:
as §2

Consider `OC[C@H]1O[C@@H](NC(=S)Nc2ccccc2)[C@H](O)[C@@H](O)[C@@H]1O`, for which the Ratio in [1] was 0.99; in assay [2], 1.09; in the assay with Ascaris suum, 0.81; in the assay with Shigella boydii [3], 0.92.
Turning to `O=S(=O)(O)OC[C@H]1O[C@@H](n2cc(-c3ccccc3)nn2)[C@H](O)[C@@H](O)[C@@H]1O`, the Ratio in [1] was 0.98; in assay [2], 0.97; in the assay with Ascaris suum it was 0.76; in the assay with Shigella boydii [3] it was 0.9.
Turning to `COc1cc(C=O)cc(OC)c1O[C@@H]1O[C@H](COS(=O)(=O)O)[C@@H](O)[C@H](O)[C@H]1O`, the Ratio was determined as 0.55 in assay [1], 0.96 in [2], 0.94 in the assay on Ascaris suum and 1 in the assay with Shigella boydii [3].
For `Nc1ccc(O[C@@H]2O[C@H](COS(=O)(=O)O)[C@@H](O)[C@H](O)[C@H]2O)cc1`, the Ratio in assay [1] was determined as 0.63; in assay [2] it was 0.94; in the assay on Ascaris suum it was 0.74; with Shigella boydii [3], 1.03.
Take `CCCCCCc1ccc(O[C@@H]2O[C@H](COS(=O)(=O)O)[C@@H](O)[C@H](O)[C@H]2O)cc1`: the Ki at Trehalose-phosphatase is 200 µM; in assay [4], > 400 µM; in assay [7], 200 µM; in assay [8] it was 140 µM. The Vmax in the assay with Shigella boydii [5] came out at 0.534 µM/s. Moreover, the Km with Shigella boydii [6] was 231 µM.
Take `O=Cc1ccc(O[C@@H]2O[C@H](COS(=O)(=O)O)[C@@H](O)[C@H](O)[C@H]2O)cc1`: the Ratio in assay [1] stood at 1; in assay [2], 0.87; in the assay with Ascaris suum, 0.81; in the assay on Shigella boydii [3] it was 1.06.
For `O=Cc1ccccc1O[C@@H]1O[C@H](COS(=O)(=O)O)[C@@H](O)[C@H](O)[C@H]1O`, the Ratio in assay [1] stood at 0.79; in [2] it was 0.85; in the assay with Ascaris suum it was 0.99; with Shigella boydii [3], 0.96.
Regarding `CC(=O)Nc1ccc(O[C@@H]2O[C@H](COS(=O)(=O)O)[C@@H](O)[C@H](O)[C@H]2O)cc1`, the Ratio in assay [1] turned out to be 0.87; in assay [2], 0.85; in the assay with Ascaris suum, 0.9; in the assay on Shigella boydii [3], 0.88.
Take `O=S(=O)(O)OC[C@H]1O[C@H](O[C@H]2O[C@H](CO)[C@@H](O)[C@H](O)[C@H]2O)[C@H](O)[C@@H](O)[C@@H]1O`: the Ratio in assay [1] was determined as 0.13; in assay [2], 0.01; in the assay with Ascaris suum, 0.21; in the assay on Shigella boydii [3], 0.22. For the same compound, the Ki at Trehalose-phosphatase came to 80 µM; in assay [4], 180 µM; in assay [7], 50 µM; in [8], 330 µM.
Regarding `O=S(=O)(O)OC[C@H]1O[C@@H](Oc2ccc(CO)cc2)[C@H](O)[C@@H](O)[C@@H]1O`, the Ratio came out at 0.68 in assay [1], 0.79 in assay [2], 0.76 in the assay with Ascaris suum and 0.67 in the assay with Shigella boydii [3].
For the compound `OC[C@H]1O[C@H](O[C@H]2O[C@H](CO)[C@@H](O)[C@H](O)[C@H]2O)[C@H](O)[C@@H](O)[C@@H]1O` [TREHALOSE], the Ratio was 0.98 in assay [1], 0.88 in [2], 0.97 with Ascaris suum and 1.01 in the assay with Shigella boydii [3]. The Ki at Trehalose-phosphatase was > 10000 µM.
Take `CCCCCCCCO[C@@H]1O[C@H](COS(=O)(=O)O)[C@@H](O)[C@H](O)[C@H]1O`: the Ratio was found to be 0.72 in assay [1], 0.54 in [2], 0.9 with Ascaris suum and 0.79 in the assay on Shigella boydii [3].
Consider `CO[C@H]1O[C@H](COS(=O)(=O)O)[C@@H](O)[C@H](OCc2ccccc2)[C@H]1O`, for which the Ratio in [1] is 0.67; in [2], 0.99; with Ascaris suum it was 1.04; in the assay on Shigella boydii [3], 0.84.
Take `OC[C@H]1O[C@@H](n2cc(-c3ccccc3)nn2)[C@H](O)[C@@H](O)[C@@H]1O`: the Ratio in [1] came to 0.85; in assay [2] it was 0.9; in the assay on Ascaris suum, 0.96; with Shigella boydii [3] it was 1.
As to `CO[C@H]1O[C@H](COS(=O)(=O)O)[C@@H](O)[C@H](O)[C@H]1OCc1ccccc1`, the Ratio in assay [1] is 0.53; in assay [2], 0.95; with Ascaris suum, 0.96; with Shigella boydii [3], 1.
As to `O=S(=O)(O)OC[C@H]1O[C@@H](Oc2ccc(F)c(F)c2)[C@H](O)[C@@H](O)[C@@H]1O`, the Ratio in assay [1] is 0.74; in assay [2], 0.89; in the assay on Ascaris suum, 0.88; with Shigella boydii [3], 0.92.
As to `O=S(=O)(O)OC[C@H]1O[C@H](OCc2ccccc2)[C@H](O)[C@@H](O)[C@@H]1O`, the Ratio was determined as 0.07 in [1], 0.47 in [2], 0.86 with Ascaris suum and 0.74 with Shigella boydii [3]. For the same compound, the Ki on Trehalose-phosphatase was 160 µM.
On to `O=[N+]([O-])c1ccc(O[C@@H]2O[C@H](COS(=O)(=O)O)[C@@H](O)[C@H](O)[C@H]2O)cc1`, for which the Ratio was 0.64 in [1], 0.68 in [2], 0.83 in the assay with Ascaris suum and 0.77 in the assay on Shigella boydii [3].
Regarding `CO[C@H]1O[C@H](COS(=O)(=O)O)[C@@H](OCc2ccccc2)[C@H](O)[C@H]1O`, the Ratio turned out to be 0.68 in assay [1], 0.97 in assay [2], 0.99 with Ascaris suum and 0.95 with Shigella boydii [3].
The matching figures for `NS(=O)(=O)OCc1cccc(N[C@@H]2O[C@H](CO)[C@@H](O)[C@H](O)[C@H]2O)c1`: 1.05, 1, 0.96 and 0.85.
For the compound `OC[C@H]1O[C@@H](Oc2ccccc2)[C@H](O)[C@@H](O)[C@@H]1O`, the Ratio came to 1.12 in assay [1], 0.87 in assay [2], 1 in the assay on Ascaris suum and 0.9 in the assay with Shigella boydii [3].
On to `O=S(=O)(O)OC[C@H]1O[C@H](O)[C@H](O)[C@@H](O)[C@@H]1O`, for which the Ratio was found to be 0.93 in assay [1], 0.84 in assay [2], 0.94 with Ascaris suum and 0.75 in the assay on Shigella boydii [3].
With `O=Cc1cccc(O[C@@H]2O[C@H](COS(=O)(=O)O)[C@@H](O)[C@H](O)[C@H]2O)c1`, the Ratio in assay [1] is 1.05; in assay [2], 0.95; with Ascaris suum, 0.78; with Shigella boydii [3], 0.81.
Consider `OC[C@H]1O[C@@H](Nc2ccccc2)[C@H](O)[C@@H](O)[C@@H]1O`, for which the Ratio in assay [1] stood at 1; in [2], 0.77; in the assay on Ascaris suum, 0.97; in the assay on Shigella boydii [3], 0.92.
Regarding `O=S(=O)(O)OC[C@H]1O[C@@H](Oc2cccc(CO)c2)[C@H](O)[C@@H](O)[C@@H]1O`, the Ratio in assay [1] came out at 0.69; in assay [2], 0.77; with Ascaris suum, 0.63; in the assay with Shigella boydii [3] it was 0.46.
Turning to `O=S(=O)(O)OC[C@H]1O[C@@H](Oc2ccccc2CO)[C@H](O)[C@@H](O)[C@@H]1O`, the Ratio in [1] turned out to be 0.89; in [2], 0.73; in the assay with Ascaris suum, 0.9; in the assay on Shigella boydii [3], 0.85.
Take `CO[C@H]1O[C@H](COS(=O)(=O)O)[C@@H](O)[C@H](O)[C@H]1O`: the Ratio in [1] turned out to be 0.8; in [2], 1.04; in the assay on Ascaris suum, 1.07; in the assay with Shigella boydii [3], 1.
For the compound `O=S(=O)(O)OC[C@H]1O[C@@H](Oc2cccc3ccccc23)[C@H](O)[C@@H](O)[C@@H]1O`, the Ratio was 0.85 in [1], 0.8 in assay [2], 0.91 with Ascaris suum and 0.85 in the assay on Shigella boydii [3].
Turning to `OC[C@H]1O[C@H](Oc2ccccc2)[C@H](O)[C@@H](O)[C@@H]1O`, the Ratio amounted to 0.96 in [1], 1 in [2], 0.97 with Ascaris suum and 0.86 with Shigella boydii [3].
As for `O=S(=O)(O)OCc1cccc(O[C@@H]2O[C@H](CO)[C@@H](O)[C@H](O)[C@H]2O)c1`, the Ratio in assay [1] was found to be 0.59; in assay [2], 0.85; with Ascaris suum it was 0.98; in the assay on Shigella boydii [3], 0.8.
